Experimental data pooled from the literature.
Each line is one published result; the experiments were not run side by side.
Target: Mitogen-activated protein kinase 6 (MAPK6, Homo sapiens, UniProt Q16659)

Compound	read-out	method	concentration	remaining binding
Cc1cnc(Nc2ccc(C(=O)N3CCC(N4CCCC4)CC3)cc2)nc1-c1cc2ccccc2s1	binding	competition with immobilised ligand	1 µM	0.1%
CC(=O)C1=C(C)N(c2cccc(C(F)(F)F)c2)C(=O)N[C@@H]1c1ccc(C#N)nc1	cell-free assay	competition with immobilised ligand	1 µM	75.8%
c1cncc(-c2cccc(Nc3nccc(NC4CCCCC4)n3)c2)c1	binding	competition with immobilised ligand	10 µM	100%
COc1ncc2cc3ccccc3nc2c1C#N	cell-free assay	competition with immobilised ligand	5 µM	90%
CCCOc1ccc([C@H]2[C@H](C(=O)O)[C@@H](c3ccc4c(c3)OCO4)CN2CC(=O)Nc2c(CC)cccc2CC)cc1	cell-free assay	competition with immobilised ligand	1 µM	92%
C[C@H]1CCN(c2nccc(-c3cnn4ncccc34)n2)C1	binding	–	1 µM	83%
CNC(=O)[C@@H]1CC[C@@H](n2c(-c3ccc4cnccc4c3)nc3ccc(C(=O)NCc4cccc(C(N)=O)c4)cc32)C1	binding	competition with immobilised ligand	1 µM	100%
CC1CCCN1c1nccc(-c2cnn3ncccc23)n1 (stereo not shown)	binding	–	1 µM	89%
Cc1c[nH]c2nccc(Oc3c(F)cc(Nc4cc(Cl)nc(N)n4)cc3F)c12	cell-free assay	competition with immobilised ligand	0.1 µM	95%
Cc1cnn2ncc(-c3ccnc(N(C)C)n3)c2c1	binding	–	1 µM	98%
CS(=O)(=O)N1CCCC(NC(=O)[C@H](CCC2CCCCC2)NC(=O)c2ccc(CNC(=O)c3cnc4ccccn34)cc2)C1 (stereo partly shown)	cell-free assay	competition with immobilised ligand	0.1 µM	96%
N[C@H]1CCN(c2nccc(-c3cnn4ncccc34)n2)C1	binding	–	1 µM	98%
O=C(NCC1CCOCC1)c1n[nH]cc1NC(=O)c1c(F)cccc1F	binding	competition with immobilised ligand	1 µM	86%
O=C(c1ccc(Nc2nccc(-c3cc4ccccc4s3)n2)cc1)N1CCC(N2CCCC2)CC1	binding	competition with immobilised ligand	1 µM	11%
CN(C)c1ncnc(-c2ccc3nc(Nc4cc(CN5CCN(C(=O)CC(F)(F)F)CC5)ccn4)[nH]c3c2)c1Cl	cell-free assay	competition with immobilised ligand	1 µM	100%
F[C@@H]1CCN(c2nccc(-c3cnn4ncccc34)n2)C1	binding	–	1 µM	74%
Nc1ncc2c(n1)-c1c([nH]c3ccc(C#CC4CC4)cc13)CCCC2	binding	competition with immobilised ligand	1 µM	100%
Cn1nc(C(=O)NCc2ccc(C(=O)O)cc2)cc1-c1ccc2[nH]ccc2c1	cell-free assay	competition with immobilised ligand	0.1 µM	100%
CN(C)c1nccc(-c2cnc3ncccn23)n1	binding	–	1 µM	93%
N#CC1(c2ccccn2)CCN(Cc2cc(C(=O)N3CCCC3)c(=O)n3ccccc23)CC1	cell-free assay	competition with immobilised ligand	1 µM	79%
COc1ccnn2ncc(-c3ccnc(N(C)C)n3)c12	binding	–	1 µM	85%
O=C(NCCCN1CCOCC1)c1ccc(Nc2ncc(Cl)c(-c3ccc(Cl)s3)n2)cc1	binding	competition with immobilised ligand	1 µM	0.05%
